How the values were obtained:
[1] = molecular target: 72 kDa type IV collagenase (Homo sapiens, UniProt P08253); assay: Inhibition of MMP2 by microtiter plate fluorimetric assay
Procedure, shortened: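 Substrate was succinylated gelatin, in 50 mM sodium borate buffer, pH 8.5. Compound and enzyme were preincubated 30 min at 37 °C, then incubated another 60 min at 37 °C after substrate addition. Controls were a 100% group without compound and a blank with enzyme only.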

Aminopeptidase N = Aminopeptidase N (Homo sapiens, UniProt P15144); assay: Inhibition of aminopeptidase N by microtiter plate fluorimetric assay; details: in the assay text read “spectrophotometric” for “fluorimetric”
Chain of Aminopeptidase N (P15144 whole entry): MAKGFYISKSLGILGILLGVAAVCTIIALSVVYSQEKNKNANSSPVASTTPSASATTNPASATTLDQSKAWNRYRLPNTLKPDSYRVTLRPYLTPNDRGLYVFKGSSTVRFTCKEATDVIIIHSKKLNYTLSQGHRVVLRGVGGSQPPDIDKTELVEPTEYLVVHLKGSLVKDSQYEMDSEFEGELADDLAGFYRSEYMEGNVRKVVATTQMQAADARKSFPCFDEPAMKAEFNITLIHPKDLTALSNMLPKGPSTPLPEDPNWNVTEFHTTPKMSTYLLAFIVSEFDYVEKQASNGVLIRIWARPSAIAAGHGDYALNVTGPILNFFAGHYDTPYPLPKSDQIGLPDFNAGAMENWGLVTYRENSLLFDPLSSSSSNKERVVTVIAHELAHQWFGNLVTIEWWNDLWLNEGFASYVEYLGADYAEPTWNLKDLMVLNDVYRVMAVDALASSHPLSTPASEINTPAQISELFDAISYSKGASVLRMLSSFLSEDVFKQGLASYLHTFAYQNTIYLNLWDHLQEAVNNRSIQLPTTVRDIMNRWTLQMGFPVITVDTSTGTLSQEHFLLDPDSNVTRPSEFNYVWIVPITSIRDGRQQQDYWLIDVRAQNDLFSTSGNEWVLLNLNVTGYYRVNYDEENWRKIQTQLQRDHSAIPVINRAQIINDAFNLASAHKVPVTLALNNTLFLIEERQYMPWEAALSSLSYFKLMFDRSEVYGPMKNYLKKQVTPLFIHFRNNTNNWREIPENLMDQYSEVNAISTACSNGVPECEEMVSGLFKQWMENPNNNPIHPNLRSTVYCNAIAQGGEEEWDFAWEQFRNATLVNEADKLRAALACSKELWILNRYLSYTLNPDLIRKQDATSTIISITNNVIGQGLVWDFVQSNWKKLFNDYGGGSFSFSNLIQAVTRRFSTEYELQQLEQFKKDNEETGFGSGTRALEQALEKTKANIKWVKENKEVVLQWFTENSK
Procedure, shortened: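 Substrate was L-leucine p-nitroanilide, in 50 mM sodium phosphate buffer, pH 7.2. Enzyme and compound were preincubated 30 min at 37 °C, then incubated 60 min at 37 °C with substrate. OD405 was read. Inhibition % = [OD(100%) − OD(compound)]/[OD(100%) − OD(blank)] × 100, where 100% has no compound and blank has enzyme only.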

Chain of 72 kDa type IV collagenase (P08253 whole entry): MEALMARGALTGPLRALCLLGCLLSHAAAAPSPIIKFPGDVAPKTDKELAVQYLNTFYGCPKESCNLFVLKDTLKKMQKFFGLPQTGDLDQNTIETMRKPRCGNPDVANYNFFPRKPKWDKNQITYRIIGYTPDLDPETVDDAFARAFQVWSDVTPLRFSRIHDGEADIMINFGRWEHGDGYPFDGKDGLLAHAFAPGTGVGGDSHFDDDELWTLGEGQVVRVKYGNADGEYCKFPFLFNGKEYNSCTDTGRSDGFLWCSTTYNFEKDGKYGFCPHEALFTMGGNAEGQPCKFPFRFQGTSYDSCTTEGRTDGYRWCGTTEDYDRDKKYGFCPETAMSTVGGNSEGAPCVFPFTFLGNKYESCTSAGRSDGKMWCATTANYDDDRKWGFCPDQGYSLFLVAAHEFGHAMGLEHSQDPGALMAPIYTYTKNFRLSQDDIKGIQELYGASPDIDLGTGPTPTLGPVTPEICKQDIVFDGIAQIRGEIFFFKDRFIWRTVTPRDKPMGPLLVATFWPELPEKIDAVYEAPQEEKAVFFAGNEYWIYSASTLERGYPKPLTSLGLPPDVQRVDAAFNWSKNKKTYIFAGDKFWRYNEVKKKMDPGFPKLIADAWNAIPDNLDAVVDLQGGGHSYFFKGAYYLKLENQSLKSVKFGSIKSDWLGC

Row | SMILES | IC50 [1] | IC50 (Aminopeptidase N)
1 | COC(=O)[C@@H]1C[C@@H](OS(C)(=O)=O)CN1C(=O)/C=C/c1ccc(OC)c(OC)c1 | 1.1 µM | 46.6 µM
2 | COC(=O)[C@@H]1C[C@H](NC(=O)c2cccnc2)CN1C(C)=O | 1 µM | 78.4 µM
3 | COC(=O)[C@@H]1C[C@H](NC(=O)/C=C/c2ccccc2)CN1C(C)=O | 0.1 µM | 135 µM
4 | COC(=O)[C@@H]1C[C@H](NC(=O)c2ccc([N+](=O)[O-])cc2)CN1C(C)=O | 5.2 µM | 72.3 µM
5 | COC(=O)[C@@H]1C[C@H](NC(=O)c2ccc(Br)cc2)CN1C(C)=O | 6.1 µM | 149 µM
6 | COC(=O)[C@@H]1C[C@H](NC(=O)/C=C/c2ccc(OC)c(OC)c2)CN1C(C)=O | 0.8 µM | 162 µM
7 | CC(=O)N1C[C@@H](NC(=O)/C=C/c2ccccc2)C[C@H]1C(=O)NO | 0.004 µM | 56.1 µM
8 | COC(=O)[C@@H]1C[C@@H](O)CN1C(=O)/C=C/c1ccc(OC)c(OC)c1 | 2.9 µM | 81.8 µM
9 | COC(=O)CNC(=O)[C@@H]1C[C@H](NC(=O)c2cc(OC)c(OC)c(OC)c2)CN1C(C)=O | 0.109 µM | 121 µM
10 | COc1ccc(CCC(=O)N2C[C@@H](NC(=O)c3cccnc3)C[C@H]2C(=O)NO)cc1OC | 0.012 µM | 62.2 µM
11 | COC(=O)[C@@H]1C[C@H](N=[N+]=[N-])CN1C(C)=O | 2.6 µM | 73.7 µM
12 | COC(=O)[C@@H]1C[C@H](N)CN1C(C)=O | 1.5 µM | 24.1 µM
13 | COC(=O)[C@@H]1C[C@H](NC(=O)/C=C/c2ccccc2)CN1C(=O)CCc1ccc(OC)c(OC)c1 | 1.6 µM | 233 µM
14 | COc1ccc(CCC(=O)N2C[C@@H](NC(=O)/C=C/c3ccccc3)C[C@H]2C(=O)NO)cc1OC | 0.011 µM | 96.6 µM
15 | COC(=O)[C@@H]1C[C@@H](O)CN1C(C)=O | 2 µM | 38.6 µM
16 | COC(=O)[C@@H]1C[C@H](N)CN1C(=O)CCc1ccc(OC)c(OC)c1 | 2.1 µM | 68.4 µM
17 | COC(=O)[C@@H]1C[C@H](NC(=O)c2cnccn2)CN1C(C)=O | 2.1 µM | 82.6 µM
18 | COC(=O)[C@@H]1C[C@H](NC(=O)c2cccnc2)CN1C(=O)/C=C/c1ccc(OC)c(OC)c1 | 3 µM | 137 µM
19 | COc1cc(C(=O)N[C@H]2C[C@@H](C(=O)O)N(C(C)=O)C2)cc(OC)c1OC | 0.016 µM | 51.4 µM
20 | COC(=O)[C@@H]1C[C@H](NC(=O)c2cccnc2)CN1C(=O)CCc1ccc(OC)c(OC)c1 | 2.2 µM | 196 µM
21 | COC(=O)[C@@H]1C[C@H](N=[N+]=[N-])CN1C(=O)/C=C/c1ccc(OC)c(OC)c1 | 3.4 µM | 71.3 µM
22 | COC(=O)[C@@H]1C[C@H](NC(=O)c2ccc(Cl)cc2)CN1C(C)=O | 4.2 µM | 122 µM
23 | COC(=O)[C@@H]1C[C@@H](OS(=O)(=O)c2ccc(C)cc2)CN1C(C)=O | 0.3 µM | 30.4 µM
24 | CC(=O)N1C[C@@H](NC(=O)c2cccnc2)C[C@H]1C(=O)NO | 0.005 µM | 29.8 µM
25 | COC(=O)[C@@H]1C[C@H](N)CN1C(=O)/C=C/c1ccc(OC)c(OC)c1 |  | 70.6 µM
26 | COC(=O)[C@@H]1C[C@H](NC(=O)c2ccccc2)CN1C(C)=O | 2.7 µM | 123 µM
27 | COc1cc(C(=O)N[C@H]2C[C@@H](C(=O)NO)N(C(C)=O)C2)cc(OC)c1OC | 0.001 µM | 33.5 µM
28 | COC(=O)[C@@H]1C[C@H](NC(=O)c2cc(OC)c(OC)c(OC)c2)CN1C(C)=O | 0.1 µM | 98.4 µM
29 | COC(=O)[C@@H]1C[C@H](NC(=O)c2ccncc2)CN1C(C)=O | 2.2 µM | 74.8 µM

Reference: ChEMBL document CHEMBL1140993, “Design, synthesis and preliminary evaluation of novel pyrrolidine derivatives as matrix metalloproteinase inhibitors” (Eur J Med Chem, 2008)
